High-throughput results (PubChem BioAssay)
PglD DTNB: PglD (C. jejuni) enzyme inhibition | purified PglD enzyme, DTNB colorimetric CoA detection | inhibition, % at 12.5 µM | 360,000 compounds, 0.098% hits | AID 602405; in the data active = inhibition above about 16%, passing the limit was not always enough; inconclusive = no clear call, values can overlap the other calls
ERAP1 HTS inh: inhibitors of human ERAP1 aminopeptidase. Q9NZ08. recombinant ERAP1, Leu-AMC fluorescence, 60 min. inhibition, % at 10.7 µM. 340,000 compounds, 0.15% hits. AID 652197;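 active = mean replicate inhibition of at least 30%, or all replicates individually reaching that 30% level; inactive = mean below 30% and not every replicate reaching it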;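 note: 0% = neutral control wells and 100% = L-leucinethiol positive control wells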
SIRT5 inh: sirtuin-5 (human) deacylase inhibition. AID 652115. 330,000 compounds, 1.1% hits. inhibition, % at 15 µM. Purified SirT5, succinyl-peptide AMC, trypsin-coupled fluorescence; in the data active = inhibition above about 15%; inconclusive = no clear call, values can overlap the other calls
E-selectin induc: E-selectin induction on HUVECs; P16581; HUVEC E-selectin immunofluorescence imaging; normalized: neutral wells 0, TNF-alpha wells 100; activation, % at 7.58 µM; 260,000 compounds, 0.37% hits; AID 686992;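 active = mean E-selectin-positive cell signal at least 10% of the positive control, reached in at least 60% of replicates, without over 20% cell loss; inconclusive = no rule given, readout overlaps actives, possibly toxicity-flagged; inactive = the rest, including those meeting only one limit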
Target sequence (P16581 whole entry, looked up): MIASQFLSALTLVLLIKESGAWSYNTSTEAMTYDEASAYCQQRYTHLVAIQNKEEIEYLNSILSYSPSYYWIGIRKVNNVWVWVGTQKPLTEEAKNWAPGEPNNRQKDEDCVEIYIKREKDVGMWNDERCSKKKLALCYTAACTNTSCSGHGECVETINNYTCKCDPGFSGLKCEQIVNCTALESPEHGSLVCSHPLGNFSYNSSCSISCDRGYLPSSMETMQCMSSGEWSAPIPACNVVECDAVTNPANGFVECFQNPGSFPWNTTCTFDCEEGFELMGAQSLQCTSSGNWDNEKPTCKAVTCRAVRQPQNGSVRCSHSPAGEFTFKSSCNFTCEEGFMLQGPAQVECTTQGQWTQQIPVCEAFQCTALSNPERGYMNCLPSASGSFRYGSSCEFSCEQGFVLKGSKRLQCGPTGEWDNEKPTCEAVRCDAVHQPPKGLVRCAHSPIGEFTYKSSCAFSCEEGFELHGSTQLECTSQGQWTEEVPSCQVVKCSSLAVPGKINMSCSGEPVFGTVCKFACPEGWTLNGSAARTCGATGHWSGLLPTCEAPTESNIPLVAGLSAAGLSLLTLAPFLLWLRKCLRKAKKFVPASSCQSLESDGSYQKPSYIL
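Test system: HUVEC; input: 3,000 HUVEC/well; measured by: immunofluorescence imaging; read-out: % PE-positive cells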
DENV2 CPE: DENV2-induced cell death inhibition; DENV2-infected cells, cytopathic effect rescue, plate reader; CPE inhibition, % at 9.99 µM; 350,000 compounds, 1.7% hits; in the data active = CPE inhibition above about 20%, passing the limit was not always enough; inconclusive = no clear call, values can overlap the other calls; tested in BHK-21 cells;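 note: 0% = median of neutral control wells and 100% = median of positive control wells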
An asterisk follows results filed as active; ? = inconclusive; nt = no result shown. Compounds with a hit are over-represented: about 2.5% of the library has one in this group of screens.

SMILES	PglD DTNB	ERAP1 HTS inh	SIRT5 inh	E-selectin induc	DENV2 CPE
O=C(CN1C(=O)COc2ccc(Cl)cc21)NCC1CCCO1 (stereo unspecified)	-1	-1	-2	-1	-8
C[C@@H]1CN([C@H](C)CO)C(=O)c2cc(N(C)C)ccc2O[C@@H](C)CCCCO[C@H]1CN(C)S(=O)(=O)c1ccc(Cl)cc1	nt	nt	nt	0	nt
Cc1ccc2c(c1)c1c3n2CCN(C(=O)C2CC2)C3CCC1 (stereo unspecified)	-1	3	0	-1	54*
Cc1cccc(C)c1OCC(=O)OC/C(O)=C(\C#N)c1nc2ccccc2[nH]1	2	6	nt	nt	33*
Cc1nonc1NC(=O)CSc1nc(C23CC4CC(CC(C4)C2)C3)nc2ccccc12	3	1	-5	1	3
CC=Cc1ccc2n(c1=O)C[C@@H]1[C@@H](CO)[C@H](C(=O)NCc3ccccc3)N(CC)[C@H]21 (mixture of isomers)	nt	2	2	0	38*
C[C@@H]1CN([C@@H](C)CO)C(=O)c2cc(NS(=O)(=O)c3cccs3)ccc2O[C@@H](C)CCCCO[C@H]1CN(C)Cc1ccccc1	nt	1	nt	nt	42*
C[C@H](CO)N1C[C@H](C)[C@@H](CN(C)S(=O)(=O)c2cn(C)cn2)Oc2ccc(NC(=O)Nc3ccc(F)cc3)cc2CC1=O	nt	nt	nt	61*	nt
COc1cccc(C(=O)CC(=O)C(=O)Nc2cccc([N+](=O)[O-])c2C)c1	-8	1	-1	0	-5
CC(C)=CCC/C(C)=C/CNC(=O)CC1C[C@H](C(=O)N2CCCCC2)[C@@]2(C)c3[nH]c4ccccc4c3CCN2C1=O (stereo partly specified)	-3	-2	3	0	-9
C[C@H](CO)N1C[C@H](C)[C@H](CN(C)C(=O)c2ccccc2)OCc2ccccc2-c2ccccc2C1=O	4	1	-4	1	2
Nc1c(Cl)cc(-c2csc(N3CCCC3c3nc4cc(Cl)c(N5CCCCC5)cc4n3CCCO)n2)cc1Cl (stereo unspecified)	1	0	15*	0	-5
O=C(Cc1ccccc1)N1C[C@@H]2[C@H](c3ccccc31)[C@@H](CO)N2C(=O)C1CCCCC1	2	-1	-1	0	24*
C[C@H](O)C#Cc1ccc2c(c1)O[C@H](CN(C)C(=O)C1CC1)[C@@H](C)CN([C@@H](C)CO)S2(=O)=O	0	2	2	0	57*
C[C@H]1CCCCO[C@@H](CN(C)Cc2ccncc2)[C@@H](C)CN([C@@H](C)CO)C(=O)c2cc(NS(=O)(=O)c3cn(C)cn3)ccc2O1	2	0	-2	0	6
COCCNC(=O)C[C@@H]1CC[C@H]2[C@H](COc3ccc(NC(=O)Nc4cccc(F)c4)cc3C(=O)N2C)O1	2	nt	23*	0	3
O=C(CCc1ccccc1)Nc1cccc([N+](=O)[O-])c1	5	5	-5	nt	13
CCOC(=O)c1[nH]c(CSc2nnc(-c3ccncc3)n2CCOC)c(C(=O)OCC)c1C	-1	nt	nt	nt	nt
C[N+]1(CC2COC3(CCCCC3)O2)CCCC1 (stereo unspecified)	2	81*	-4	2	-21
COc1ccc(S(=O)(=O)Nc2ccc3c(c2)CC(=O)N([C@@H](C)CO)C[C@H](C)[C@H](CN(C)Cc2ccc4c(c2)OCO4)O3)cc1	-2	-1	4	0	28*
Cc1cc(C(=O)c2ccccc2)cc(C)c1O	nt	1	nt	0	-1
COc1ccc2c3c([nH]c2c1)[C@H](CO)N(Cc1ccccc1Cl)CC31CCN(C(C)=O)CC1	nt	nt	nt	-1	22*
Cc1sc(Nc2ccc([N+](=O)[O-])cc2)nc1-c1c(C)n(C)n(-c2ccccc2)c1=O	0	nt	nt	nt	nt
O=C(C1CC1)N1C[C@@H]2[C@H](c3ccccc31)[C@@H](CO)N2C(=O)c1ccccc1	-3	1	-3	1	0
CC1(C(=O)NCc2cccs2)Cc2c(-c3cccc(C(F)(F)F)c3)ccnc2O1 (stereo unspecified)	1	5	1	0	27*
CCN1CCC(N2CCN(c3ccc(F)cc3)CC2)CC1	1	-1	1	0	28*
COc1ccccc1OCc1ccc(C(=O)NCc2cccnc2)o1	-2	nt	nt	2	nt
